Series [1] is described as follows: Drug metabolism in dog intestinal microsomes assessed as R-138727 formation at 1.6 to 200 uM after 15 mins incubation. In kind it is ADME, Canis lupus familiaris, Intestine, Microsome. The conditions noted are these: 0.25 h. In a few lines:
(§1)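 Preincubated 5 min at 37°C, then R-95913 added (1.6–200 μM final) and incubated 15 min at 37°C, in triplicate. Stopped with methoxyphenacyl bromide and internal standard in acetonitrile, solid-phase extracted, and analysed by HPLC. Michaelis-Menten fit, CLint = Vmax/Km.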

Series [2] concerns Liver microsome. The series can be described thus: Drug metabolism in dog liver microsomes assessed as R-138727 formation at 1.6 to 200 uM after 15 mins incubation. It is filed as ADME, Canis lupus familiaris. The settings on record: 0.25 h. The method, boiled down: as §1
For orientation: Liver microsomes are vesicles of endoplasmic reticulum, rich in cytochrome P450 enzymes.

Series [3] in a line: Drug metabolism in human intestinal microsomes assessed as R-138727 formation at 1.6 to 200 uM after 15 mins incubation. The conditions noted are these: 0.25 h. In kind it is ADME, Intestine, Microsome. The method, boiled down:
as §1

Series [4] relates to Liver microsome. As to the kind of experiment: Drug metabolism in human liver microsomes assessed as R-138727 formation at 1.6 to 200 uM after 15 mins incubation. It is filed as ADME. The settings on record: 0.25 h.
Series [5] is described as follows: Drug metabolism in dog intestinal microsomes assessed as R-138727 formation measured per protein at 1.6 to 200 uM after 15 mins incubation. In kind it is ADME, Canis lupus familiaris, Intestine, Microsome. The settings on record: 0.25 h. The method, boiled down: as §1
In series [6] the test system is Liver microsome. The series can be described thus: Drug metabolism in dog liver microsomes assessed as R-138727 formation measured per protein at 1.6 to 200 uM after 15 mins incubation. In kind it is ADME, Canis lupus familiaris. The settings on record: 0.25 h. The method, boiled down: as §1
The nature of series [7]: Drug metabolism in human intestinal microsomes assessed as R-138727 formation measured per protein at 1.6 to 200 uM after 15 mins incubation. It is filed as ADME, Intestine, Microsome. The conditions noted are these: 0.25 h. The method, boiled down:
as §1

Series [8] relates to Liver microsome. The series can be described thus: Drug metabolism in human liver microsomes assessed as R-138727 formation at 1.6 to 200 uM measured per protein after 15 mins incubation. The conditions noted are these: 0.25 h. In kind it is ADME.
The nature of series [9]: Intrinsic clearance in dog intestinal microsomes assessed as R-138727 formation measured per protein at 1.6 to 200 uM after 15 mins incubation. The conditions noted are these: 0.25 h. It is filed as ADME, Canis lupus familiaris, Intestine, Microsome. In a few lines: (§2)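 Microsomes (1 mg protein/ml; dog intestinal, dog liver or human intestinal) in 43 mM potassium phosphate pH 7.4 with an NADPH-generating system and 5 mM glutathione, in triplicate. After 5 min preincubation at 37°C, R-95913 (1.6–200 µM final) was added for 15 min at 37°C. Product was derivatised with methoxyphenacyl bromide, extracted by SPE and measured by HPLC. Michaelis–Menten fit; CLint = Vmax/Km.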

Series [10] deals with Liver microsome. As to the kind of experiment: Intrinsic clearance in dog liver microsomes assessed as R-138727 formation measured per protein at 1.6 to 200 uM after 15 mins incubation. The settings on record: 0.25 h. It is filed as ADME, Canis lupus familiaris. In a few lines:
as §2

Series [11] can be described thus: Intrinsic clearance in human intestinal microsomes assessed as R-138727 formation measured per protein at 1.6 to 200 uM after 15 mins incubation. It is filed as ADME, Intestine, Microsome. The conditions noted are these: 0.25 h. In a few lines: as §2
Series [12] deals with Liver microsome. The series can be described thus: Intrinsic clearance in human liver microsomes assessed as R-138727 formation at 1.6 to 200 uM measured per protein after 15 mins incubation. It is filed as ADME. The conditions noted are these: 0.25 h.
Series [13] relates to Canis familiaris. The series can be described thus: Drug metabolism in beagle dog assessed as product of fraction of intestinal absorption and fraction of compound hydrolysis to R-95913 formation in intestine at 1 mg/kg, intraduodenal. Also on record: dose 1 mg/kg, route intraduodenal. In kind it is ADME, organism-based, Canis lupus familiaris. The conditions noted are these: in vivo, other. In a few lines:
(§3)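 Male beagle dogs (n = 6, 9–12 kg) with portal- and hepatic-vein cannulas, fasted about 19 h, got 1 mg/kg intraduodenally in 5% N,N-dimethylacetamide–95% PEG 400. Portal, hepatic and jugular blood was drawn into heparin at 1–120 min. Plasma was precipitated with acetonitrile (phenacetin internal standard) and analysed by LC-MS/MS in MRM mode. AUC0–2h was by trapezoidal noncompartmental analysis, mean ± S.D.; availability fractions were calculated from these AUCs.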

In series [14] the test system is Canis familiaris. The series can be described thus: Drug metabolism in beagle dog assessed as R-95913 formation in liver at 1 mg/kg, intraduodenal. The conditions noted are these: in vivo, other. Also on record: dose 1 mg/kg, route intraduodenal. It is filed as ADME, organism-based, Canis lupus familiaris. In a few lines:
as §3

Series [15] has as its system Canis familiaris. The series can be described thus: Drug metabolism in beagle dog assessed as fraction of compound hydrolysis to R-95913 formation in intestine at 1 mg/kg, intraduodenal. It is filed as ADME, organism-based, Canis lupus familiaris. Also on record: dose 1 mg/kg, route intraduodenal. The settings on record: in vivo, other. The method, boiled down:
as §3

Series [16] concerns Canis familiaris. As to the kind of experiment: Drug metabolism in beagle dog assessed as product of fraction of intestinal absorption and fraction of compound hydrolysis to R-138727 formation in intestine at 1 mg/kg, intraduodenal. It is filed as ADME, organism-based, Canis lupus familiaris. The settings on record: in vivo, other. On the set-up: dose 1 mg/kg, route intraduodenal. In a few lines:
as §3

Series [17] concerns Canis familiaris. The series can be described thus: Drug metabolism in beagle dog assessed as fraction of compound hydrolysis to R-138727 formation in intestine at 1 mg/kg, intraduodenal. It is filed as ADME, organism-based, Canis lupus familiaris. On the set-up: dose 1 mg/kg, route intraduodenal. The settings on record: in vivo, other. The method, boiled down: as §3
The subject of series [18] is Canis familiaris. As to the kind of experiment: Drug metabolism in beagle dog assessed as fraction of R-95913 hydrolysis to R-138727 formation at 1 mg/kg, intraduodenal. The conditions noted are these: in vivo, other. On the set-up: dose 1 mg/kg, route intraduodenal. In kind it is ADME, organism-based, Canis lupus familiaris. In a few lines: as §3
Series [19] relates to Canis familiaris. As to the kind of experiment: Drug metabolism in beagle dog assessed as R-138727 formation in liver at 1 mg/kg, intraduodenal. It is filed as ADME, organism-based, Canis lupus familiaris. Also on record: dose 1 mg/kg, route intraduodenal. The settings on record: in vivo, other. The method, boiled down: as §3

As a reminder, the Km is the concentration of substrate that gives half-maximal velocity. As usually defined, the Vmax is the rate approached at saturating substrate. For the compound `O=C1C=C2CN(C(C(=O)C3CC3)c3ccccc3F)CCC2S1` (centres undefined), the Km in series [1] was found to be 42.7 µM; in series [2], 18.5 µM; in series [3] it was 80.4 µM; in series [4] it was 26 µM. Moreover, the Vmax in series [5] is given as 49.8 pmol/min/mg; in series [6] it was 379.9 pmol/min/mg; in series [7], 89.2 pmol/min/mg; in series [8] it was 247 pmol/min/mg. The CL is 1.2 µL/min/mg in [9] and 1.1 µL/min/mg in series [11]. Also, in [10], the CLint is 20.6 µL/min/mg. In addition, the CLH in series [12] worked out at 9.6 µL/min/mg.

In the case of `CC(=O)Oc1cc2c(s1)CCN(C(C(=O)C1CC1)c1ccccc1F)C2` (centres undefined) [PRASUGREL], the Fm was found to be 0.8 in series [13]; 0.08 in [14]; 0.83 in series [15]; 0.13 in [16]; 0.13 in series [17]; 0.23 in series [18]. In series [19], the Fm amounted to 0.75.

Source of the values: ChEMBL document CHEMBL3526088, “The intestine as an important contributor to prasugrel active metabolite formation in vivo” (Drug Metab Dispos, 2011).
